Bioassay records deposited in PubChem BioAssay by Broad Institute.
FN deposition inh – fibronectin deposition inhibition; AH1F fibroblasts, Alexa488-fibronectin deposition fluorescence, overnight; inhibition, % at 12.6 µM; 350,000 compounds, 0.086% hits; AID 743247;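 active = mean inhibition across replicates of 30% or more, regardless of how many single replicates reach that level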;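 also: positive control wells lacked labelled fibronectin entirely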
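Material: AH1F fibroblast monolayer depositing Alexa488-labelled fibronectin into matrix / Amount: 10000 AH1F cells per well / Signal: fluorescence 485/525 nm / Medium: DMEM, 2% serum / Compound: single dose, pinned / Incubation: 1 h cell adhesion before compound, then overnight fibronectin incubation / Reagent: Alexa488-FN, 24 nM final / Read-out: inhibition of fibronectin deposition signal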
Vif imaging – blocks HIV Vif function. inhibition, % at 7.49 µM. 340,000 compounds, 0.35% hits. HEK293T cells, Vif self-association by quenched fluorescence, imaging, 24 h. AID 602346; in the data active = inhibition above about 50%, passing the limit was not always enough
Ecoli rRNA inh – selective bacterial rRNA inhibition in E. coli. E. coli WT GFP vs humanized-ribosome RFP mutants, fluorescence, 24 h; hits give low values; DMSO median 0, no signal -100. GFP signal change (wild-type ribosome), % (concentration not given with the values). 350,000 compounds, 1.6% hits. AID 720706;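 active = significant combined selectivity score with lowered wild-type GFP, culture density cut under 30%, mutant RFP and density less affected; inactive = any of these conditions unmet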
HIV Env fusion – HIV envelope-mediated fusion inhibition. inhibition, % at 12.3 µM. HeLa-JRFL Env/CEM21 cell fusion, luciferase. 360,000 compounds, 1.1% hits;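 active = mean replicate inhibition score of at least 50 and every replicate individually at or above 50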;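 also: 0% = plate neutral controls and 100% = maraviroc near 300 nM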
miR-122 sensor – blocks miR-122 activity in Huh7 sensor cells | 340,000 compounds, 0.3% hits | Huh7 miR-122 Renilla luciferase sensor, 48 h; neutral wells = 0, positive control = 100 | activation (reporter increase), % at 12.5 µM;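 active = mean replicate activation score at least 90 and every replicate individually at or above 90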;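 also: higher luciferase means less miR-122 activity so hits act as miR-122 inhibitors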
S100A4 inh HTS – blocks human S100A4 binding to myosin IIA peptide; P26447; S100A4/TAMRA-MyoIIA peptide fluorescence polarization; inhibition, % at 10.7 µM; 360,000 compounds, 0.14% hits; AID 652163;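 active = mean inhibition of at least 70% across replicates, with every replicate also reaching that level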
Target sequence (P26447 whole entry, looked up): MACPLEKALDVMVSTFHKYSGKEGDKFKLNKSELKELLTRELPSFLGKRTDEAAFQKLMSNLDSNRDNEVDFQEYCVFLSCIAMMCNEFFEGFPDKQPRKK
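Material: S100A4 monomer (human). Medium: Calcium-containing HEPES buffer, pH 7.2. Probe or stimulus: labelled myosin peptide probe, 5 nM. Compound dosing: one concentration per compound. Timing: polarization read 5 min after assay mix addition, stable 5–60 min. Benchmarks: DMSO as neutral control, TFP as positive control.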
The depositor's hits bear a star; u = inconclusive; x = no result given; + = active, no number; [ ] = another dose, or the depositor's remark. Hits are enriched below; roughly 2.6% of the tested compounds scored in any of these assays.

SMILES	FN deposition inh	Vif imaging	Ecoli rRNA inh	HIV Env fusion	miR-122 sensor	S100A4 inh HTS
O=C(Nc1ccc2c3c(cccc13)CC2)c1ccco1	x	0.2	x	x	-1.9	x
CN(CC1CCCO1)S(=O)(=O)c1ccc(C(=O)Nc2nc3cc4c(cc3s2)OCO4)cc1 (stereo unspecified)	x	-9.7	-5.1	56.7*	x	-1.2
CC(Oc1ccc(Cl)cc1Cl)C(=O)NNC(=O)c1cccnc1 (stereo unspecified)	6.7	6.0	2.2	2.8	1.1	4.5
CCn1c(-c2ccccc2)csc1=Nc1ccc(S(=O)(=O)O)cc1	1.5	-2.9	7.3	33.6	x	1.7
CN(CC(=O)NCCc1ccc(S(N)(=O)=O)cc1)S(=O)(=O)c1ccc(Br)s1	3.4	62.1*	2.0	8.3	-2.8	-7.2
O=C(NCC[C@H]1CC[C@@H](NS(=O)(=O)c2cccc(F)c2)[C@H](CO)O1)Nc1cc(F)ccc1F	x	x	-4.4	9.9[16.7 µM]	x	5.2
COc1cccc(/C=N/Nc2nc(N3CCCC3)nc(N3CCCC3)n2)c1O	x	-6.9	-18.1*	x	-1.1	1.4
CCCN1C[C@H](C)[C@@H](OC)CN(C)C(=O)c2ccc(NC(=O)c3cccc(OC)c3)cc2OC[C@@H]1C	17.5	x	-3.0	x	x	x
O=C(O)CSc1ncnc2c1oc1ccccc12	x	15.8	x	x	4.2	x
CC(C)(C)c1ccc(-n2ncc3c2CCCC3NC(=O)CN2CCCC2=O)cc1 (stereo unspecified)	-4.2	-28.3	0.2	68.4*	x	5.2
CC=Cc1ccc2n(c1=O)C[C@H]1[C@H](CO)[C@@H](C(=O)NC3CCC3)[C@@H]2N1S(=O)(=O)c1cn(C)cn1 (mixture of isomers)	x	x	0.2	2.6[16.7 µM]	x	10.6
COc1cccc2cc(-c3n[nH]c(=S)n3C)oc12	-3.2	3.7	-8.2	-1.9	x	-0.5
COc1ccccc1-c1ccc(OCCCN2CCC(C(O)(c3ccccc3)c3ccccc3)CC2)cc1	5.1	x	-52.4	97.4*	x	-1.2
COc1ccccc1C(=O)Nc1nc2cc3c(cc2s1)OCCO3	x	-0.7	x	x	9.9	x
COc1ccc(C2CC(c3ccc4ccccc4c3)=NN2C(=O)CNC2CCCCC2)cc1 (stereo unspecified)	-2.5	2.9	-53.2	-13.9	x	0.5
CCC(C)Nc1nc2c(c(=O)n(C)c(=O)n2C)n1Cc1ccc(Cl)cc1 (stereo unspecified)	-5.6	7.4	-1.1	2.6	3.1	-11.5
O=C(NN1C(=O)/C(=C/c2ccc(O)c([N+](=O)[O-])c2)SC1=S)c1ccccc1Cl	8.2	6.1	-22.3*	0.2	x	-8.9
COc1ccc(NC(=O)c2c(Nc3ccccc3)sc(C(=O)c3ccc(F)cc3)c2N)cc1	-0.5	-25.3	x	90.6*	-11.2	x
Cc1cc(SCc2ccc(Cl)cc2Cl)nc(=O)[nH]1	0.8	-2.8	-30.7*	8.7	-0.5	-5.1
COc1cc2oc3ccccc3c2cc1N(CC(=O)N(C)C)S(=O)(=O)c1ccccc1	x	11.6	x	x	113.9*	x
CCN(c1nc(N)c(C(=O)N=C(N)N)nc1Cl)C(C)C	0.2	-1.5	x	69.0*	0.7	3.2
COc1ccc(-c2ccc3c(c2)c(-c2cccs2)c(-c2cc(OC)cc(OC)c2)n3C)cc1	-4.5	-0.1	-4.1	u	-2.4	2.9
COCCNC(=O)C[C@H]1C[C@H]2c3cc(NC(=O)Cc4ccncc4)ccc3O[C@H]2[C@H](CO)O1	x	x	-0.4	3.1[16.7 µM]	12.2[16.7 µM]	6.9
N#CC1=C(N)NC(SCC(=O)c2ccc(Br)cc2)=C(C#N)C12CCCCC2	-10.7	-4.3	-47.5	41.9	1.4	-1.0
Cc1nn(Cc2c(Cl)cccc2Cl)c(C)c1NC(=O)c1cnn2c(C(F)F)cc(-c3ccccc3)nc12	11.2	104.0*	x	-73.2	-4.5	x
SMILES	FN deposition inh	Vif imaging	Ecoli rRNA inh	HIV Env fusion	miR-122 sensor	S100A4 inh HTS
FC(F)(F)c1cc(-c2ccccc2)nc(NCc2cccnc2)n1	+	-7.2	x	-70.4	-2.1	x
Cc1ccc(C)c(NC(=S)NCCc2c[nH]c3ccccc23)c1	0.2	0.4	-16.9	14.6	2.2	-1.1
Cc1c(C(=O)Nc2ccccc2F)cnn1-c1ccccc1	-2.3	-0.5	-10.9	-36.4	-9.1	10.1
Cn1c(=O)c2c(nc(Oc3ccc4ccccc4c3)n2C)n(C)c1=O	6.3	-7.0	x	102.5*	11.2	x
C[C@H](NC(=O)C[C@@H]1CC[C@H](NC(=O)C2CC2)[C@@H](CO)O1)c1ccccc1	1.4	x	0.9	-9.0[16.7 µM]	x	u
O=C(NNC(=O)c1cccc2ccccc12)c1cccc(Br)c1	4.5	-0.9	-21.9*	8.3	x	-3.8
CC(C)(O)C#Cc1ccc([C@H]2[C@@H](CO)N3CCCCN(C(=O)c4ccc(F)cc4)C[C@H]23)cc1	x	x	-0.1	x	5.5[16.7 µM]	53.4
O=C(C1CCCC1)N1CC[C@@H]2[C@H](CO)Nc3ccc(Br)cc3[C@@H]21	5.6	x	-4.6	x	x	-1.0
COc1cc(OC)c(C2=NOC(C(=O)N3CCc4ccccc4C3)C2)cc1Cl (stereo unspecified)	x	-15.1	-26.4*	x	49.0	0.5
CCC1(c2ccc(F)cc2)NC(=O)N(CC(=O)Nc2ccc(-c3nc4ccc(C)cc4s3)cc2)C1=O (stereo unspecified)	-12.0	-3.8	x	-93.8	271.3*	x
Cc1nc(C)c(-c2csc(Nc3ccccn3)n2)s1	3.6	-4.0	-39.5	-130.6	x	-5.5
O=C(N[C@H]1CC[C@@H](CC(=O)N2CCCCC2)O[C@H]1CO)c1cccc(F)c1	x	x	-0.5	-30.9[16.7 µM]	x	-32.6
Cc1ccc(NC(=S)N=Nc2c(O)[nH]c3ccccc23)cc1	13.0	-4.5	5.3	15.3	x	6.7
C[C@H]1CN([C@@H](C)CO)C(=O)Cc2cc(NC(=O)Nc3ccc(C(F)(F)F)cc3)ccc2O[C@@H]1CN(C)S(=O)(=O)c1cccs1	x	x	-1.8	-7.1[16.7 µM]	-4.1[16.7 µM]	3.2
c1ccc(COc2cccc(-c3cc4nc(NCc5cccs5)ccn4n3)c2)cc1	-1.5	-25.0	-28.1*	x	-4.7	-7.2
CCOC(=O)CCc1c(C)c2ccc(OCC(=O)OC(C)C)cc2oc1=O	x	x	x	-4.1	-12.3	x
